PP1 inh – counter-screen for PP5 inhibitors: inhibitors of human PP1-alpha. P62136. purified PP1alpha, OMFP fluorescence. inhibition, % at 6.7 µM. 320,000 tested, 0.9% active. AID 2235;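 active means inhibition above the mean inhibition of all tested compounds plus 3 SD, computed separately for each screening campaign, cut at about 15% in these data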
HTR2A ag – activates the mouse 5-HT2A serotonin receptor | activation, % at 7.6 µM | 360,000 tested, 0.66% active | AID 624169 | CHO-K1 mHTR2A beta-arrestin complementation, luminescence; percent of 30 µM serotonin response;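 active means activation above a run cutoff, the mean activation of all tested compounds plus 3 SD, cut at about 14% in these data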
PP5 inh – inhibitors of human protein phosphatase 5 (PP5); P53041; purified PP5c, OMFP substrate fluorescence; inhibition, % at 6.7 µM; 320,000 tested, 0.18% active; AID 1987;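 active means inhibition above the campaign's mean inhibition across all tested compounds plus 3 SD, cut at about 9.5% in these data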
T cell modulator – modulates CD8 T cell binding to vesicles. 330,000 tested, 0.068% active. 2C CD8+ T cell-vesicle binding, flow cytometry; active compounds read low. AID 2052. response (vesicle binding), % at 7 µM;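 active means response, share of CD8 T cells binding vesicles, and their 90th percentile fluorescence all below set limits, cut at about 80% in these data, passing the limit was not always enough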;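 further: values below 100% mean blocked vesicle binding to the CD8+ T cells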
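System: murine 2C transgenic CD8+ T lymphocytes; also added: QL9-loaded Drosophila micro-vesicles; times: binding 1.5 h at 37 °C; measured by: flow cytometry, PE anti-B7-1 (FL2) versus Alexa647 anti-CD8 (FL8), PFA-fixed; control set: Peptide-free naked vesicles (low) and QL9 vesicles with 0.7% DMSO vehicle (high)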
GASC-1 inh – inhibitors of human GASC-1 (JMJD2C) demethylase; GST-JMJD2C(1-420) H3K9me3 demethylation, DELFIA europium; 330,000 tested, 0.069% active; inhibition, % at 2.35 µM; Q9H3R0;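 active means more than half of a compound's replicate wells show inhibition beyond 50%, single wells judged on their own value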;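 further: signal counts dimethyl H3K9 product captured on neutravidin plate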
Target sequence (Q9H3R0 1-420 limits assumed): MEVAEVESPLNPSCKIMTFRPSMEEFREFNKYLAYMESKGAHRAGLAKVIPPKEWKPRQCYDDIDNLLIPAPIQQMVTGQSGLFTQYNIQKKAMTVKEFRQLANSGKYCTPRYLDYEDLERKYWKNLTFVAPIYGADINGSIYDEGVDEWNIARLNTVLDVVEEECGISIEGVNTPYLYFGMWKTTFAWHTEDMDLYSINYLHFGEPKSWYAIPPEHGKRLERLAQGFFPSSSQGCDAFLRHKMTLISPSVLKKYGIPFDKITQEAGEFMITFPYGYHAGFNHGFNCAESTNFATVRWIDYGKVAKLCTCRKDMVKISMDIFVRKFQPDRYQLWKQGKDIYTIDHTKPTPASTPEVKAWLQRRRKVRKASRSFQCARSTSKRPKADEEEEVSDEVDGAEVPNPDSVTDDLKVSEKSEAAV
PP1 confirm – human PP1 phosphatase inhibition, confirmation. 1,900 tested, 52% active. inhibition, % at 6.7 µM. shares compounds with PP1 inh. purified PP1alpha, OMFP substrate fluorescence;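 active means mean PP1 inhibition above a set limit taken from the earlier primary screen, cut at about 15% in these data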
PP5 counter – inhibits human PP5 phosphatase in PP1 counter-screen | purified PP5c, OMFP fluorescence | 1,900 tested, 4% active | inhibition, % at 6.7 µM | shares compounds with PP1 inh;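 active means mean PP5 inhibition over triplicate wells above about 9.5% taken from the earlier PP1 screen, limit read from the data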
Hits are given with their value; 0 = inactive; - = not tested or not shown. Only some compounds are listed: those with a hit (about 1.7% of all), similar ones and a draw of the others.

SMILES | PP1 inh | HTR2A ag | PP5 inh | T cell modulator | GASC-1 inh | PP1 confirm | PP5 counter
COc1ccc(S(=O)(=O)Nc2cccc(SC)c2)cc1C(=O)N1CCOCC1 | 0 | 0 | 0 | 0 | 0 | - | -
COc1cccc(/C=N/Nc2cc(Cl)nc(C)n2)c1O | 0 | 0 | 0 | 0 | 0 | - | -
CCOC(=O)c1cnc(-n2cc(C)cn2)nc1NCc1ccc2c(c1)OCO2 | 21 | 0 | 0 | 0 | 0 | 65 | 0
COc1ccc(S(=O)(=O)Nc2ccc(F)c(F)c2)cc1C(=O)N1CCOCC1 | 22.4 | 0 | 0 | 0 | 0 | 0 | 0
CCCS(=O)(=O)NC(=O)C1(C)CCN(C(=O)c2ccc(C(=O)OC)cc2)C1 (configuration not stated) | - | 0 | - | - | - | - | -
COc1ccc(/C=C/C(=O)Nc2cc(C)on2)cc1 | 0 | 0 | 0 | 0 | 0 | - | -
CCOC(=O)C1=C(O)/C(=C/c2ccc(OCC(=O)O)c(OCC)c2)SC1=Nc1ccccc1 | 0 | 0 | 0 | 0 | 0 | - | -
CC(=O)Nc1ccc(N2C(=O)CC(Sc3nc(C)cc(C)n3)C2=O)cc1 (configuration not stated) | 0 | 0 | 0 | 0 | 0 | - | -
Cc1nc(-c2ccccn2)nc(SCC(=O)N2CCOCC2)c1Cl | 0 | 0 | 0 | 0 | 0 | - | -
CCc1cccc(NC(=O)c2ccc(Cn3c(=O)[nH]c4ccsc4c3=O)cc2)c1 | 18 | 0 | 0 | 0 | 0 | 0 | 0
COC(=O)c1cc(-c2cccs2)nn1-c1ccccc1 | 0 | 0 | 0 | 0 | 0 | - | -
O=c1/c(=C\c2cc([N+](=O)[O-])cc([N+](=O)[O-])c2O)sc2nc3ccccc3n12 | 18 | 0 | 0 | 0 | - | 26 | 0
COc1ccc(C2CC(c3ccc(Br)cc3)=NN2C(=O)CSC2=NCCS2)cc1 (configuration not stated) | 20 | 0 | 0 | 0 | 0 | 0 | 0
O=S(=O)(Nc1cccc(-c2ccc(N3CCCCCC3)nn2)c1)c1cccc(F)c1 | 18 | 0 | 0 | 0 | 0 | 0 | 0
O=C(COc1coc(CN2CCCc3ccccc32)cc1=O)Nc1ccc([N+](=O)[O-])cc1 | 21 | 0 | 0 | 0 | 0 | 0 | 0
COc1cccc(/C=N/Nc2cc(N3CCOCC3)ncn2)c1O | 25 | 0 | 0 | 0 | 0 | 20 | 0
Cc1ccc(/C=N/n2c(-c3ccc(Cl)cc3)n[nH]c2=S)s1 | 20 | 0 | 0 | 0 | 0 | 0 | 0
CC(C)c1ccc(/C=C2\SC(=S)N(CCC(=O)N3CCCCC3CCO)C2=O)cc1 (configuration not stated) | 0 | 0 | 0 | 0 | 0 | - | -
O=C1COc2ccc(C(=O)COC(=O)/C=C/c3ccc(Br)o3)cc2N1 | 22 | 0 | 0 | 0 | 0 | 26 | 0
Cc1c(-c2ccccn2)c(=O)[nH]n1-c1ccc(F)cc1 | 0 | 0 | 0 | 0 | 0 | - | -
Brc1ccc(C2=Nn3c(nnc3-c3n[nH]c4c3CCC4)SC2)cc1 | 22 | 0 | 0 | 0 | 0 | 0 | 0
COC(=O)c1ccccc1S(=O)(=O)N1CCn2cccc2C1C (configuration not stated) | 0 | 0 | 0 | 0 | 0 | - | -
CC1=NN(C(N)=S)C(=O)C1N=Nc1ccc(C)cc1C (configuration not stated) | 0 | - | 0 | 0 | 0 | - | -
CCc1ccc(NC(=O)Cn2cc([N+](=O)[O-])nc2C)cc1 | - | 0 | - | 0 | 0 | - | -
COc1cc(OC)c(OC)cc1CN1CCN(Cc2cccn2C)CC1 | 18 | 0 | 0 | 0 | 0 | 0 | 0
SMILES | PP1 inh | HTR2A ag | PP5 inh | T cell modulator | GASC-1 inh | PP1 confirm | PP5 counter
COc1ccc(OC)c(NC(=O)C2C3CCC(O3)C2C(=O)O)c1 (configuration not stated) | 64.0 | - | 69.4 | 0 | 0 | 22.1 | 27.2
COc1ccc(C(=O)CSc2nc(N)nc(SC)c2C#N)cc1 | 27.2 | 0 | 0 | 0 | 0 | 27.6 | 0
CCCSc1nnc(N2C(=O)C(O)=C(C(=O)c3ccco3)C2c2ccccc2F)s1 (configuration not stated) | 22 | 0 | 0 | 0 | 0 | 0 | 0
Cn1c(=O)c(C(=O)CN2CCc3ccccc32)c(N)n(Cc2ccccc2)c1=O | 22 | 0 | 0 | 0 | 0 | 0 | 0
COCCNC(=O)CN(CCc1ccccc1)S(=O)(=O)c1ccc(Br)cc1 | 32.6 | 0 | 0 | 0 | 0 | 0 | 0
Brc1ccc(CSc2ccc3nnc(-c4ccccn4)n3n2)cc1 | 26 | 0 | 0 | 0 | 0 | 20 | 0
CCCC(=O)NC(c1ccc(C(C)C)cc1)c1ccc2cccnc2c1O (configuration not stated) | 26 | 0 | 0 | 0 | 0 | 23 | 0
c1ccc(-c2ccc(C3=Nn4c(nnc4-c4cc(-c5ccccc5)n[nH]4)SC3)cc2)cc1 | 30 | 0 | 0 | 0 | 0 | 33 | 0
CN(CC1CCCO1)S(=O)(=O)c1ccc(C(=O)Nc2nccs2)cc1 (configuration not stated) | 0 | 0 | 0 | 0 | 0 | - | -
O=C(NCCS(=O)(=O)N1CCN(c2ccc(F)cc2)CC1)C12CC3CC(CC(C3)C1)C2 | 0 | 0 | 0 | 0 | 0 | - | -
O=C(Nc1ccc(Cl)cc1)Nn1cnnc1 | - | 0 | - | - | 0 | - | -
CCc1ccc(N=C2NC(=O)/C(=C/c3cc(Br)c(OCC(=O)O)c(OC)c3)S2)cc1 | 30 | 0 | 0 | 0 | 0 | 21 | 0
Cc1ccc(NC(=O)CCNS(=O)(=O)c2ccc3c(c2)CCC(=O)N3)c(Br)c1 | 0 | 0 | 0 | 0 | 0 | - | -
Cn1cc([N+](=O)[O-])c(C(=O)NC2CCCCCC2)n1 | - | 0 | - | 0 | 0 | - | -
O=S1(=O)CCN(c2ccccc2CC(c2c[nH]c3ccccc23)c2c[nH]c3ccccc23)CC1 | - | 0 | - | - | - | - | -
Cc1ccccc1/C=C/c1nc2ccccc2c(=O)[nH]1 | 20 | 0 | 0 | 0 | 0 | 18 | 0
COc1ccc(NC(=O)NNC(=O)c2ccc(-c3ccccc3)cc2)cc1 | 28 | 0 | 0 | 0 | 0 | 22 | 0
CC(C)C(=O)NC(c1ccc(Cl)cc1Cl)c1ccc2cccnc2c1O (configuration not stated) | 27 | 0 | 0 | 0 | 0 | 20 | 0
CC(C)(C)c1ccc(-c2nn(CCC#N)cc2/C=N/O)cc1 | 32 | 0 | 0 | 0 | 0 | 0 | 0
COc1ccc(Cc2nnc(NC(=O)Nc3cccc(OC)c3)s2)cc1 | 18 | 0 | 0 | 0 | 0 | 15 | 0
Cc1ccc(-c2nc3c(Cl)cc(C(F)(F)F)cn3c2Cc2ccsc2)cc1 | - | 0 | - | - | - | - | -
CCN(CC)S(=O)(=O)c1ccc2c(c1)N(CC(=O)N1CCCC1)C(=O)CO2 | 0 | 0 | 0 | 0 | 0 | - | -
COC(=O)Nc1ncc(CN2CCc3ccccc3C2)s1 | 0 | 0 | 0 | 0 | 0 | - | -
